Calls of active or inactive are those of the source.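 The calls were made as follows: active = cytotoxic compound whose concentration leaving half the cells alive is below 5 µM in either medium; inactive = the rest.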
Assay: cytotoxicity in BW5147 murine T cells, late-stage follow-up, cytotoxicity control for PAFAH2 inhibitor project, cell-based, absorbance, serum-free and serum media (AID 504511)
Settings: BW5147 murine T cells viability, WST-1 absorbance
Method in brief: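 Detection: WST-1 absorbance. Material: murine BW5147-derived T cells. Compound: Seven-point fivefold dilution series, top final dose 50 µM. Times: 48 h compound exposure of cells at 37 °C.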

SMILES | CC50 (serum-free media) | CC50 (with FCS)
O=C(N1CCCC1)n1ncc(-c2ccc(-c3ccccc3)cc2)n1 | 35 µM (inactive) | > 50 µM (inactive)
O=C(N1CCCC1)n1ncc(-c2ccc(Oc3ccccc3)cc2)n1 | 48 µM (inactive) | > 50 µM (inactive)
